Experimental findings from ChEMBL document CHEMBL5252510, “A Novel Potent Oral Series of VEGFR2 Inhibitors Abrogate Tumor Growth by Inhibiting Angiogenesis” (J Med Chem, 2016) are described below.

The source made the active and inactive calls. No cut-off for these calls is given here.

Data set [1] can be described thus: Tmax in OFA rat at 3 mg/kg, po measured upto 24 hrs by HPLC/UV analysis. Conditions: in vivo. It is filed as ADME, organism-based. The gist of the method:
(§1)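 Female OFA rats, femoral artery/vein catheterized and recovered 96 h. Oral gavage of a micronized suspension in 0.5 % carboxymethyl cellulose at 25 or 3 mg/kg. Bioavailability taken against femoral-vein iv dosing. Plasma sampled 5 min–24 h (9 time points).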

Data set [2] in a line: Volume of distribution at steady state in OFA rat at 1 mg/kg, iv measured upto 24 hrs by HPLC/UV analysis. Conditions: in vivo, read-out: Vdss. It is filed as ADME, organism-based. Put shortly:
(§2)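 Female OFA rats with femoral artery and vein catheters, 96 h recovery. IV into femoral vein: 2.5 mg/kg in ethanol/dimethylisosorbide/PEG400/D5W (10/15/35/40) or 1 mg/kg in NMP/PEG200 (30:70). Plasma sampled at 5, 15, 30 min, 1, 2, 4, 6, 8, 24 h; drug measured by HPLC (UV or MS-MS stated); parameters dose normalized, n=2-4.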

Data set [3] can be described thus: Clearance in OFA rat at 1 mg/kg, iv measured upto 24 hrs by HPLC/UV analysis. It is filed as ADME, organism-based. Conditions: in vivo. The gist of the method:
(§3)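 Catheters were placed in the femoral artery and vein of female OFA rats, followed by 96 h recovery. IV doses went into the femoral vein: 2.5 mg/kg in ethanol/dimethylisosorbide/PEG400/5 % glucose (10/15/35/40), or 1 mg/kg in NMP/PEG200 (30:70). Plasma samples at 5, 15, 30 min and 1, 2, 4, 6, 8, 24 h. Parameters reported over 24 h. n=2–4.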

The nature of data set [4]: Half-life in OFA rat at 1 mg/kg, iv measured upto 24 hrs by HPLC/UV analysis. It is filed as ADME, organism-based. The settings on record: in vivo. Put shortly:
as §3

Data set [5] is described as follows: Dose normalized Cmax in OFA rat at 3 mg/kg, po measured upto 24 hrs by HPLC/UV analysis. In kind it is ADME, organism-based. Conditions: in vivo. The gist of the method:
as §1

The nature of data set [6]: Oral bioavailability in OFA rat at 3 mg/kg measured upto 24 hrs by HPLC/UV analysis. It is filed as ADME, organism-based. The settings on record: in vivo. The gist of the method: as §1
Data set [7] can be described thus: Clearance in OFA rat at 2.5 mg/kg, iv measured upto 24 hrs by HPLC/UV analysis. The settings on record: in vivo. It is filed as ADME, organism-based. Put shortly:
as §3

A short description of data set [8]: Volume of distribution at steady state in OFA rat at 2.5 mg/kg, iv measured upto 24 hrs by HPLC/UV analysis. It is filed as ADME, organism-based. The settings on record: in vivo, read-out: Vdss. The gist of the method:
as §2

A short description of data set [9]: Dose normalized Cmax in OFA rat at 25 mg/kg, po measured upto 24 hrs by HPLC/UV analysis. It is filed as ADME, organism-based. Conditions: in vivo. Put shortly:
as §1

The nature of data set [10]: Half-life in OFA rat at 2.5 mg/kg, iv measured upto 24 hrs by HPLC/UV analysis. It is filed as ADME, organism-based. The settings on record: in vivo. Put shortly:
as §3

In data set [11] the target is RAF proto-oncogene serine/threonine-protein kinase (Homo sapiens) (UniProt P04049). The data set can be described thus: Inhibition of human recombinant GST-fused cRAF expressed in baculovirus expression system using poly-Glu-Tyr (4:1) as substrate measured after 10 mins in presence of gamma-[33P]-ATP by scintillation counting analysis. The gist of the method: (§4)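 GST-fused kinase domains were expressed in baculovirus and purified on glutathione-Sepharose. 10 min at ambient temperature, stopped with EDTA. Filter binding and scintillation counting. IC50 by linear regression of percent inhibition.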

Data set [12] deals with Tyrosine-protein kinase ABL1 (Homo sapiens) (UniProt P00519). The data set can be described thus: Inhibition of human recombinant GST-fused ABL expressed in baculovirus expression system using poly-Glu-Tyr (4:1) as substrate measured after 10 mins in presence of gamma-[33P]-ATP by scintillation counting analysis. The gist of the method:
as §4

Data set [13] can be described thus: Antitumor activity against rat BN472 cell implanted in Brown-Norway rat assessed as T/C ratio at 1 mg/kg, po qd measured upto 14 days. In kind it is functional. Conditions: time <= 14 day. Put shortly: (§5)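 Female Brown-Norway rats (160-180 g) given 3 mm³ BN472 tumor fragments in mammary fat pads; at about 200 mm², randomized into groups of 7-8 and dosed orally with compound or PEG300 vehicle over 14 days; tumor growth followed, T/C computed; significance by 2-way RM-ANOVA.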

The species entered for data set [14] is Mus musculus. In words: Antiangiogenic activity in C57BL/6jNpa mouse harbouring mouse B16-BL6 cells assessed as reduction in iAUEC level by measuring T/C ratio measured after 3 days by DCE-MRI assay. The settings on record: time 3 day. In kind it is functional. The gist of the method:
(§6)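 C57BL/6JNpa mice bearing B16/BL6 cervical lymph-node metastases, at least 8 per group, anaesthetized and given contrast agent; DCE-MRI Ktrans and iAUEC (permeability) and Vp (plasma volume) measured before and again after daily treatment; change per mouse recorded, mean ± SEM, one-way ANOVA with Holm-Sidak comparisons versus vehicle.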

The nature of data set [15]: Antitumor activity against rat BN472 cell implanted in Brown-Norway rat assessed as T/C ratio at 3 mg/kg, po qd measured upto 14 days. It is filed as functional. The settings on record: time <= 14 day. The gist of the method: as §5
The nature of data set [16]: Antitumor activity against rat BN472 cell implanted in Brown-Norway rat assessed as T/C ratio at 1 mg/kg, po administered once every 2 days measured upto 14 days. In kind it is functional. The settings on record: time <= 14 day. Put shortly: as §5
The species entered for data set [17] is Mus musculus. In words: Antiangiogenic activity in C57BL/6jNpa mouse harbouring mouse B16-BL6 cells assessed as reduction in tumor plasma volume measured after 3 days by DCE-MRI assay relative to control. In kind it is functional. On the set-up: scale not given: the % may be the effect or the level left. Conditions: time 3 day. The gist of the method:
as §6

The species named for data set [18] is Mus musculus. The data set can be described thus: Antiangiogenic activity in C57BL/6jNpa mouse harbouring mouse B16-BL6 cells assessed as reduction in tumor plasma volume by measuring T/C ratio measured after 3 days by DCE-MRI assay. It is filed as functional. Conditions: time 3 day. Put shortly:
as §6

The test system of data set [19] is B16-BL6. In words: Antitumor activity against mouse B16-BL6 cells implanted in C57BL/6jNpa mouse assessed as metastatic tumor growth inhibition at 3 mg/kg, po qd administered once every 2 days started on day 7 post implantation measured after 21 days relative to control. The settings on record: time 7-21 day. It is filed as functional, organism-based. Put shortly: (§7)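 Female C57BL/6JNpa mice, 50000 B16/BL6 cells intradermally in both ear pinnae; primary tumor area (mm²) imaged days 7, 14, 21; randomized day 7 into groups of 5-6, oral dosing in PEG200 or PEG300 vehicle daily (or every 2 days) for 14 days; day 21 cervical lymph nodes weighed, metastasis lysates assayed for TIE-2 by ELISA; T/C ratios.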

Another data set concerns BN472 cell. In words: Induction of apoptosis in rat BN472 cell implanted in Brown-Norway rat assessed as effect on caspase 3 level at 3 mg/kg, po qd measured upto 14 days by microscopic analysis. In kind it is functional, organism-based. Conditions: time <= 14.0 day. The gist of the method:
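BN472 fragments were grown in mammary fat pads of female Brown-Norway rats and dosed orally for 14 days. Hoechst dye was given i.v. 2 min before sacrifice. Excised tumors were cut as 10 micron frozen sections, blocked with 10 % normal goat serum/0.1 % Triton X-100 and stained with rabbit anti-rat caspase 3 (1:10), then a TRITC or FITC secondary. Read by fluorescence microscopy.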

For data set [20], the system named is B16-BL6. The data set can be described thus: Antitumor activity against mouse B16-BL6 cells implanted in C57BL/6jNpa mouse assessed as primary tumor growth inhibition by measuring T/C ratio at 1 mg/kg, po qd administered every 2 days started on day 7 post implantation measured after 21 days. In kind it is functional. Conditions: time 7-21 day. Put shortly: as §7

Data set [21] relates to B16-BL6. In words: Antitumor activity against mouse B16-BL6 cells implanted in C57BL/6jNpa mouse assessed as primary tumor growth inhibition by measuring T/C ratio at 3 mg/kg, po qd administered once every 2 days started on day 7 post implantation measured after 21 days. Conditions: time 7-21 day. In kind it is functional. The gist of the method: as §7

Chain of RAF proto-oncogene serine/threonine-protein kinase (Homo sapiens) (P04049 whole entry, the tested form may be a part): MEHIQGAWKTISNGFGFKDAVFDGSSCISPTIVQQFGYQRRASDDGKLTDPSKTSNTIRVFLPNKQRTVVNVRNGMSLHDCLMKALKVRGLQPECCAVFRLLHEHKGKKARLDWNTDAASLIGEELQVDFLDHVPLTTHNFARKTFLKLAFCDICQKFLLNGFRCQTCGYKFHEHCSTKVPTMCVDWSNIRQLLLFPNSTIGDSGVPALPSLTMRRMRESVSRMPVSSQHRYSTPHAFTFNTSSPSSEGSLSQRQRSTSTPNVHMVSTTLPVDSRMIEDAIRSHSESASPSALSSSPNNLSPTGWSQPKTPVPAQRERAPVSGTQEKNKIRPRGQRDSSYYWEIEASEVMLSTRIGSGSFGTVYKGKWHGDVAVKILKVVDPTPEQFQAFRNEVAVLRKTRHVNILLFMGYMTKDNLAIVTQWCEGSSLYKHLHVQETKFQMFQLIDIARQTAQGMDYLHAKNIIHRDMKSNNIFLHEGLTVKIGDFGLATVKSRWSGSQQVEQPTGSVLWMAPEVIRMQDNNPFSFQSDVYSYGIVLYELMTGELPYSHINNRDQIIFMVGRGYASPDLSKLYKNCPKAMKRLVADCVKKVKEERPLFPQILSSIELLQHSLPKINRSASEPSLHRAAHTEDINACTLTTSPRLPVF
Chain of Tyrosine-protein kinase ABL1 (Homo sapiens) (P00519 whole entry, the tested form may be a part): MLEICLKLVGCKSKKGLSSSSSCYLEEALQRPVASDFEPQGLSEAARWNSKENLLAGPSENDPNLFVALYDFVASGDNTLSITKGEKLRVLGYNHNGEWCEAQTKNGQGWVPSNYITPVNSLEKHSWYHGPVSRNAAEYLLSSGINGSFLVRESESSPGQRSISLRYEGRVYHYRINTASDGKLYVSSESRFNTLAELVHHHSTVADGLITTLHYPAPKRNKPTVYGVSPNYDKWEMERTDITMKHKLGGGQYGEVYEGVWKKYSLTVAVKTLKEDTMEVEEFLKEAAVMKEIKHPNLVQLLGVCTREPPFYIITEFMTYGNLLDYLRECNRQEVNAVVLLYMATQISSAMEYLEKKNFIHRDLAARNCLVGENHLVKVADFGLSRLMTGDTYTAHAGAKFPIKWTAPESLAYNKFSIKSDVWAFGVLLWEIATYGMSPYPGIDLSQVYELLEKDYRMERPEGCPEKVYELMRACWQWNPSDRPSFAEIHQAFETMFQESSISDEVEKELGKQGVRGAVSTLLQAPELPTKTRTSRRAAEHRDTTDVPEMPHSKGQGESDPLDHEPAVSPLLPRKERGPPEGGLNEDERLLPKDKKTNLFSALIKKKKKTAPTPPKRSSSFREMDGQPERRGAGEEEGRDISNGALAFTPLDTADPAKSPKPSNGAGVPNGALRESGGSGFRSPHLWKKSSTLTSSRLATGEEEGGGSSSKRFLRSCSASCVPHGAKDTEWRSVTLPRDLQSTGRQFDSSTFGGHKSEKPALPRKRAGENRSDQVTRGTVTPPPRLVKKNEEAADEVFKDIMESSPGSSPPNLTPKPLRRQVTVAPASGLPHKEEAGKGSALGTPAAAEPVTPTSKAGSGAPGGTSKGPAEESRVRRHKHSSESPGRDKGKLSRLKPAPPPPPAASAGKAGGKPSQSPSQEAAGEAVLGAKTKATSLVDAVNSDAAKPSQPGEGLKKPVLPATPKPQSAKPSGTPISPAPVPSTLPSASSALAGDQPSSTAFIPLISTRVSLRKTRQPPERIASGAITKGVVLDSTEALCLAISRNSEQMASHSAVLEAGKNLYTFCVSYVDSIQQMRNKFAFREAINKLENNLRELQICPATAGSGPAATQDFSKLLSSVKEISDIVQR

In general, Tmax refers to the time at which the peak concentration occurs. What is called clearance is the volume of plasma or blood freed of the substance per unit of time. What is called half-life is how long it takes for the measured level to halve. The term bioavailability denotes the share of a dose that reaches the circulation, judged against a reference dose that is usually intravenous. As for `O=C(Nc1cccc(C(F)(F)F)c1)c1cccc2cc(Oc3cc(CO)ncn3)ccc12` [BFH-772], the time of peak concentration (Tmax) in data set [1] was 2 h. Further, the Vd in data set [2] was found to be 0.63 L/kg. In addition, in data set [3], the clearance was 3 mL/min/kg. For the same compound, in data set [4], the half-life was 2.5 h. This compound also displayed a Cmax/dose in data set [5] of 1570 nM. In data set [6], this compound displayed a bioavailability of 46%.

The compound `Nc1nccc(Oc2ccc3c(C(=O)Nc4cccc(C(F)(F)F)c4)cccc3c2)n1` gave a clearance in data set [7] of 11 mL/min/kg. Moreover, in data set [8], the Vd came to 1.3 L/kg. Also, the Cmax/dose in data set [9] came out at 280 nM. For the same compound, the half-life in [10] is 2 h. Further, the inhibition result in data set [11] and in data set [12] was “Active” throughout.

Regarding `Nc1nccc(Oc2ccc3c(C(=O)Nc4ccc(F)c(C(F)(F)F)c4)cccc3c2)n1`, the T/C in data set [13] came to 0.028; in the data set listed under Mus musculus [14] it was 0.34; in data set [15], 0.056; in [16], 0.176; in the data set filed under Mus musculus [18], 0.36; in the data set with B16-BL6 [20] it was 0.6. Further, in the data set with B16-BL6 [21], the T/C is 0.39. In addition, in the data set filed under Mus musculus [17], the Activity is given as 65%. For the same compound, the outcome with B16-BL6 [19] and in the data set on BN472 cell was Active.
